Assay outcomes: PubChem BioAssay, Johns Hopkins Ion Channel Center
TRPC6 inh = mouse TRPC6 channel inhibitors, primary screen, cell-based, HEK293, membrane potential dye; 310,000 compounds, 1.1% hits; Short transient receptor potential channel 6 (Mus musculus), Q61143; ACh-evoked depolarization; stronger effect = lower value; B-score at 10 µM;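 active means B-score under library mean minus 3 SD, initial fluorescence not abnormally high, positive integrated signal ratio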;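 further: B-score derived from integrated fluorescence ratio over the kinetic read; more negative B-score means stronger inhibition of depolarization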
TRPC4 block = inhibitors of mouse TRPC4 channel, primary screen, Fluo4 calcium, HEK293 TRPC4beta/mu-opioid cells. Short transient receptor potential channel 4 (Mus musculus), Q9QUQ5. DAMGO-evoked Fluo4 calcium flux; stronger effect = lower value. B-score at 10 µM. 300,000 compounds, 0.39% hits;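 active means B-score over 3 SD under the library average, no early fluorescence shift, positive overall ratio signal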
Target sequence (Q9QUQ5 whole entry, looked up): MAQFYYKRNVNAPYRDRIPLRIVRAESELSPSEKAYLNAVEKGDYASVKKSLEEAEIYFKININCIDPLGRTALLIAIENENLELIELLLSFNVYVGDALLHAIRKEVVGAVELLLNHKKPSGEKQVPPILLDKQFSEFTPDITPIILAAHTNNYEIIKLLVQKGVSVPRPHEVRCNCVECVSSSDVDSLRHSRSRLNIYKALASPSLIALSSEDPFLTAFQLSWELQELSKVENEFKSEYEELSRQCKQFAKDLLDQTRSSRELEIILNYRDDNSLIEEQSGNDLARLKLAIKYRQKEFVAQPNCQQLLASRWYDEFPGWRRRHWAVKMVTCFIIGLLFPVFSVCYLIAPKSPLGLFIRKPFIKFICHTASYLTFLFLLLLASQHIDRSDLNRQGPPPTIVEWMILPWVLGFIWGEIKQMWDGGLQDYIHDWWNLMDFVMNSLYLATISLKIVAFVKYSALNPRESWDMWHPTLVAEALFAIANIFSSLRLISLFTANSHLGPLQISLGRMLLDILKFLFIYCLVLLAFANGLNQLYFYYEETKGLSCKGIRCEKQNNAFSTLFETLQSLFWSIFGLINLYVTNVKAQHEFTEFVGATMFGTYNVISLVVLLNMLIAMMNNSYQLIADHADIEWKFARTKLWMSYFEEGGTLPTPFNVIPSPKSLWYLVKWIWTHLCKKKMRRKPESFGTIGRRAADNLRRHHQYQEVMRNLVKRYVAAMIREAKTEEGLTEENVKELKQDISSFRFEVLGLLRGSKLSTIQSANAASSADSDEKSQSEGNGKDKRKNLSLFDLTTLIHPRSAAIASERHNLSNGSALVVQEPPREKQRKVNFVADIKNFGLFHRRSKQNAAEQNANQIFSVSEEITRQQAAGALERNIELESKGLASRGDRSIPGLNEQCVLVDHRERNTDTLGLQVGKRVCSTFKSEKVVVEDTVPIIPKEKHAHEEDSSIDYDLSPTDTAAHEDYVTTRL
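Assay system: HEK293 cells with stable TRPC4beta plus mu-opioid receptor expression; Probe or stimulus: DAMGO in two steps, submaximal then maximal; Dosing: single-point compound dosing; Measured by: Fluo4 calcium-dye fluorescence, kinetic read; Read-out basis: B score from integrated Fluo4 fluorescence ratio.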
TRPC6 activator = mouse TRPC6 channel activators, primary screen, cell-based, HEK293, membrane potential dye. Short transient receptor potential channel 6 (Mus musculus), Q61143. AID 2550, 2010. B-score at 10 µM. 310,000 compounds, 0.13% hits. HEK293-TRPC6 membrane potential dye fluorescence; stronger effect = higher value;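 active means B-score of the integrated fluorescence ratio above library mean plus 3 SD, and starting fluorescence ratio within library mean plus 5 SD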;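 further: higher score means more depolarization so channel activation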
TRPC4 agonist = activators of mouse TRPC4 channel, primary screen, Fluo4 calcium, HEK293 TRPC4beta/mu-opioid cells; Short transient receptor potential channel 4 (Mus musculus), Q9QUQ5; Fluo4 calcium fluorescence; stronger effect = higher value; B-score at 10 µM; 310,000 compounds, 0.49% hits;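 active means B-score above 5 SD of library B-scores, and initial fluorescence ratio not above library mean plus 5 SD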;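 further: positive B-score marks a calcium rise read as TRPC4 activation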
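System: HEK293 cells stably co-expressing mouse TRPC4beta and mu-opioid receptor; Schedule: Fluo4 dye loading 45 min at room temperature, 110 s recording; Detection: Fluo4 fluorescence, kinetic; Evaluation: B-scored integrated calcium fluorescence ratio; Controls: buffer (low) and maximal DAMGO (high).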
TRPC4 PAM = positive allosteric modulators of TRPC4, primary screen, cell-based, mouse TRPC4beta, HEK293 mu-opioid, Fluo-4 calcium; 310,000 compounds, 0.42% hits; B-score at 10 µM; AID 2227, 2009; DAMGO EC20, Fluo-4 Ca2+ flux; stronger effect = higher value; Short transient receptor potential channel 4 (Mus musculus), Q9QUQ5;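 active means B-score of calcium response area above 5 SD of library B-scores, with initial fluorescence ratio within 5 SD of library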
TRPC4 sel inh 2 = second selectivity test of TRPC6 inhibitors: effect on mouse TRPC4; shares compounds with TRPC6 inh; HEK293 TRPC4/MOR, membrane potential dye fluorescence; channel activated by saturating DAMGO dose; inhibition, % at 10 µM; 920 compounds, 42% hits; AID 2776;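 active means compounds whose fluorescence signal differed from control wells by over 3 SD, either direction, in both duplicate plates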
TRPC4 spec = mouse TRPC4 modulation by TRPC6 hits, confirmation, selectivity assay for TRPC6 inhibitor project, cell-based, HEK293 TRPC4/mu-opioid, membrane potential dye; shares compounds with TRPC6 inh; membrane potential fluorescence; activity change, negative = inhibition, % at 10 µM; 920 compounds, 61% hits; AID 2777, 2010;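 active means rise or fall in signal beyond 3 SD of buffer-only wells in both replicate plates, either sign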;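 further: integrated kinetic ratio of fluorescence range over baseline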
HEK293 MPD ctr 2-1 = nonspecific membrane potential effects, parental HEK293, confirmation, counter-screen for TRPC6 inhibitor project, cell-based, second counter screen; shares compounds with TRPC6 inh; parental HEK293 membrane potential dye fluorescence; maximal acetylcholine challenge after compound addition; signal change vs control, % at 10 µM; 920 compounds, 31% hits;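 active means membrane potential signal moving either way by over 3 SD of the maximum-effect control, in both duplicate plates, meaning non-specific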
HEK293 MPD ctr-1 = membrane potential modulation in parental HEK293, confirmation, counter-screen for TRPC6 inhibitor project, cell-based; shares compounds with TRPC6 inh; parental HEK293 membrane potential dye fluorescence; membrane potential signal change, % at 10 µM; 920 compounds, 60% hits; AID 2780, 2010;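 active means membrane potential signal shifting up or down by more than 3 SD of buffer-only wells, on both duplicate plates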
HEK293 MPD ctr-2 = parental HEK293 membrane potential modulation, confirmation, counter-screen for TRPC6 modulator project, cell-based; shares compounds with TRPC6 inh; membrane potential dye fluorescence; membrane potential signal change, % at 10 µM; 2,400 compounds, 51% hits;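 active means membrane potential signal moves up or down beyond 5 SD from buffer-only wells, on both duplicate plates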
HEK293 MPD ctr 2-2 = second counter-screen for TRPC6 modulators: effect in parental HEK293 cells; 2,400 compounds, 14% hits; shares compounds with TRPC6 inh; inhibition, % at 10 µM; membrane potential dye fluorescence; after compound, maximal acetylcholine stimulation;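 active means membrane potential signal drops by more than 5 SD from the mean control signal, in both duplicate plates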
TRPC4 ctr mod = TRPC4 modulation by TRPC6 hit compounds, confirmation, selectivity assay for TRPC6 modulator project, cell-based, HEK293 TRPC4/mu-opioid, membrane potential dye, mouse | shares compounds with TRPC6 inh | membrane potential fluorescence | percent change from control (negative = decrease, positive = increase), % at 10 µM | 2,400 compounds, 69% hits | AID 488927, 2010;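 active means membrane potential signal moved up or down beyond 5 SD of buffer control wells, in both duplicate plates, actives on both sides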
TRPC4/MOR inh 2 = mouse TRPC4 off-target activity of TRPC6 modulators, second screen; shares compounds with TRPC6 inh; HEK293 TRPC4/mu-opioid, membrane potential dye fluorescence; stimulated with maximal-effect DAMGO; inhibition, % at 10 µM; 2,400 compounds, 55% hits; AID 488928;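 active means drop in membrane potential signal beyond 5 SD of the control wells in both duplicate plates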;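 further: TRPC4 counter screen for TRPC6 hits run under conditions tuned for TRPC6 not TRPC4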
TRPC6 block conf = mouse TRPC6 channel inhibitors, confirmation, HEK293 cells, membrane potential dye, duplicate. shares compounds with TRPC6 inh. ACh-evoked depolarization. inhibition, % at 10 µM. 3,300 compounds, 43% hits. AID 488960, 2010;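 active means fluorescence ratio falls more than 5 SD below the full-stimulation control mean, in both duplicate runs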;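 further: integrated fluorescence ratio of peak minus minimum over baseline after agonist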
TRPC6 act confirm = mouse TRPC6 channel activators, confirmation, HEK293 cells, membrane potential dye, duplicate. AID 488961, 2010. HEK293-TRPC6 membrane potential dye fluorescence, FDSS. shares compounds with TRPC6 inh. 2,800 compounds, 11% hits. activation, % at 10 µM;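 active means ratio signal rise beyond 5 SD above unstimulated control wells' mean, seen in both duplicate runs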
Large screens that a line does not name were inactive (follow-up assays come after a bar, where shown). This is a sample that favours compounds with a hit; in the whole collection about 2.3% have one here.

O=C(CSc1ncn[nH]1)Nc1ccc2c(c1)CCC2	none
OC(c1cc(-c2ccc(C(F)(F)F)cc2)nc(C(F)(F)F)c1)C1CCCCN1 (stereo unspecified)	TRPC6 inh -5.9, TRPC4 agonist 43 | HEK293 MPD ctr-2 inactive | HEK293 MPD ctr 2-2 57% | TRPC4 ctr mod -10% | TRPC4/MOR inh 2 54% | TRPC6 block conf inactive | TRPC6 act confirm inactive
CCCCOc1ccc(CSC2=NCCN2)cc1[N+](=O)[O-]	none
CCN(CC)CCNC(=O)c1ccc(NC(=O)c2cc(S(=O)(=O)N3CCCCC3)ccc2C)cc1	TRPC6 inh -5.26 | HEK293 MPD ctr-2 inactive | HEK293 MPD ctr 2-2 65.0% | TRPC4 ctr mod 10.5% | TRPC4/MOR inh 2 inactive | TRPC6 block conf 60.0% | TRPC6 act confirm inactive
CCCCN(CCCC)CC(O)CN(c1cc([N+](=O)[O-])ccc1OC)S(=O)(=O)c1ccccc1 (stereo unspecified)	TRPC6 inh -10.1 | TRPC4 sel inh 2 28.5% | TRPC4 spec inactive | HEK293 MPD ctr 2-1 inactive | HEK293 MPD ctr-1 0.2% | TRPC6 block conf 66.7% | TRPC6 act confirm inactive
CCOC(=O)c1c(C)n(C)c2ccc(O)c(CN3CCN(C)CC3)c12	none
Cc1cc(C)c2c(=O)n(CC(=O)NCCCN3CCOCC3)sc2n1	none
Cc1ccccc1CC(=O)NC1CCCc2ccccc21 (stereo unspecified)	none
